Where two headings read alike, the source gives them in different places. Marks after values point to notes of the source that are not given here.
Columns and labels:
[1] = patients with advanced non-small cell lung, breast, colon, and pancreatic cancers; diarrhea, nausea, asthenia, rash, anorexia; cited from earlier work
[2] = Side effects in EHMES-10 cell-bearing SCID mice; assay type: in vivo; settings: day 30, median (range)
MSTO211H cells [3] = test: WST-1 cell proliferation assay, MSTO211H; assay type: cell-based, human; settings: 72 h, read-out: IC50 against MSTO211H cells
In short: (§1)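 Cells at 1×10^4 per well in RPMI-1640/10% FBS were exposed for 72 h to test compound at 20 to 200 μM, with DMSO final 1.0%. Vehicle controls received matching DMSO. WST-1 reagent was then added, and absorbance was read at 450 nm against a 690 nm reference. IC50 was taken from the dose-response; means ± SD.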

EHMES-10 cells [4] = assay type: in vivo, SCID mice; settings: thoracic tumors, day 30; for expression of p27kip1 and 89 kDa cleaved PARP (western blot of tumors): 30 mg/kg U0126, 25 mg/kg LY294002 or combination
In short: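 Thoracic tumors were excised on day 30 from SCID mice given i.p. test compounds twice weekly in 40% DMSO/PBS. Paraffin sections were immunostained for phospho-ERK1/2, phospho-Akt and p27kip1 (Envision method, Fuchsin+ chromogen). Tumor homogenates were lysed in Tris/NaCl/Triton/NaF/Na3VO4 buffer, cleared at 15,000 × g, separated on 7.5–15% gels and immunoblotted.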

EHMES-10 cells [5] = test: DNA fragmentation assay; assay type: cell-based, human; settings: EHMES-10, single agent, 24 h, dose-dependent
In short: (§2)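 Apoptosis was scored after 24 h exposure to either MEK or PI3K inhibitor or their combination, in RPMI-1640/10% FBS with DMSO final 1.0%. Cytoplasmic histone-associated DNA fragments were quantified with the Cell Death Detection ELISA kit. Means ± SD, ANOVA with Dunnett's test.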

MSTO211H cells [6] = test: DNA fragmentation assay; assay type: cell-based, human; settings: single agent, 24 h, dose-dependent
In short: as §2

MSTO211H cells [7] = test: Cell cycle analysis; assay type: cell-based, human; settings: 24 h; for percentage of cells in sub-G1 phase compared to control: 80 μM each agent; for G1-phase population compared to control: 80 μM, P<0.05
In short: (§3)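 Cells grown in RPMI-1640 with 10% FBS at 37°C and 5% CO2 were exposed to 80 μM MEK inhibitor, 80 μM PI3K inhibitor or both for 24 h (DMSO final 1.0%). They were then trypsinized, and nuclei were stained with propidium iodide (CycleTest Plus kit). Phase profiles came from FACScan flow cytometry. Three independent runs; means ± SD, ANOVA with Dunnett's test.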

[8] = cited from earlier work
EHMES-10 cells [9] = test: Cell cycle analysis; assay type: cell-based, human; settings: 24 h; for percentage of cells in sub-G1 phase compared to control: EHMES-10, 80 μM each agent; for G1-phase population compared to control: EHMES-10, 80 μM, P<0.05
In short: as §3

MSTO211H cells [10] = test: Western blot analysis of cultured MSTO211H cells; assay type: cell-based, human; settings: 80 μM, 24 h
In short: (§4)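 Cultured cells received 80 μM MEK inhibitor and/or 80 μM PI3K inhibitor for 24 h. Lysates were cleared at 15,000 × g, 15 min, 4°C, resolved on 7.5–15% gels, transferred to nitrocellulose and immunoblotted; three independent experiments.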

EHMES-10 cells [11] = test: WST-1 cell proliferation assay, EHMES-10; assay type: cell-based, human; settings: 72 h, read-out: IC50 against EHMES-10 cells
In short: as §1

EHMES-10 cells [12] = test: Western blot analysis of cultured EHMES-10 cells; assay type: cell-based, human; settings: EHMES-10, 80 μM, 24 h
In short: as §4

EHMES-10 cells [13] = test: Orthotopic implantation model, EHMES-10 cells in SCID mice; assay type: in vivo; settings: for Pleural effusion Incidence / Thoracic tumor Incidence: day 30; for Pleural effusion Volume / Thoracic tumor Weight: day 30, median (range); for survival time compared to control group: P<0.01
In short: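 Male SCID mice aged 6–8 weeks received 3×10^6 EHMES-10 cells in PBS into the thoracic cavity. On day 7 they were randomized, […], to vehicle (40% DMSO in PBS), MEK inhibitor (20, 30, 40 mg/kg), PI3K inhibitor (12.5, 25, 50 mg/kg) or 30 + 25 mg/kg combined, given i.p. twice weekly. Mice were killed on day 30; tumor weighed, effusion volume measured. Medians (ranges), Mann-Whitney; survival by Kaplan-Meier/log-rank.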

[14] = 25 mg/kg LY294002, alone or with 30 mg/kg U0126
[15] = 30 mg/kg U0126, alone or with 25 mg/kg LY294002

O=C(NOCC1CC1)c1ccc(F)c(F)c1Nc1ccc(I)cc1Cl [CI-1040]
toxicities in patients [1]: mild or moderate toxicities

O=c1cc(N2CCOCC2)oc2c(-c3ccccc3)cccc12 [LY294002]
ALT ([2]; 25 mg/kg i.p. twice/week): 19 (15–72) IU/l
AST ([2]; 25 mg/kg i.p. twice/week): 46 (37–117) IU/l
BUN ([2]; 25 mg/kg i.p. twice/week): 20.2 (17.9–23.0) mg/dl
Cre ([2]; 25 mg/kg i.p. twice/week): 0.11 (0.06–0.20) mg/dl
TP (serum total protein) ([2]; 25 mg/kg i.p. twice/week): 4.3 (3.9–5.6) g/dl
Weight (body weight) ([2]; 25 mg/kg i.p. twice/week): 25.4 (24.4–26.3) g
ALT ([2]; 50 mg/kg i.p. twice/week): 25 (16–42) IU/l
AST ([2]; 50 mg/kg i.p. twice/week): 51 (46–92) IU/l
BUN ([2]; 50 mg/kg i.p. twice/week): 21.0 (16.4–23.2) mg/dl
Cre ([2]; 50 mg/kg i.p. twice/week): 0.09 (0.07–0.12)^a mg/dl
TP (serum total protein) ([2]; 50 mg/kg i.p. twice/week): 4.4 (3.9–5.6) g/dl
Weight (body weight) ([2]; 50 mg/kg i.p. twice/week): 24.4 (22.7–26.3) g
IC50 (MSTO211H cells [3]; Homo sapiens, MSTO-211H): 29.9 µM
Akt phosphorylation (western blot of tumors) (EHMES-10 cells [4]; [14]): inhibited
phospho-Akt-positive tumor cells (immunohistochemistry) (EHMES-10 cells [4]; [14]): reduced
expression of p27kip1 and 89 kDa cleaved PARP (western blot of tumors) (EHMES-10 cells [4]): increased
apoptosis by DNA fragmentation analysis (EHMES-10 cells [5]): induced apoptosis
apoptosis by DNA fragmentation analysis (MSTO211H cells [6]): induced apoptosis
percentage of cells in sub-G1 phase compared to control (MSTO211H cells [7]): significantly increased
G1-phase population compared to control (MSTO211H cells [7]): significantly increased
side effects ([8]; administration reduced to three days per week): side effects were not shown
side effects ([8]; daily intraperitoneal 100 mg/kg, mice with ovarian cancer): body weight loss and dry skin
percentage of cells in sub-G1 phase compared to control (EHMES-10 cells [9]): significantly increased
G1-phase population compared to control (EHMES-10 cells [9]): significantly increased
level of 89 kDa cleaved PARP (MSTO211H cells [10]): increased
levels of phospho-Bad and procaspase 3 (MSTO211H cells [10]): decreased
IC50 (EHMES-10 cells [11]; Homo sapiens): 20.7 µM
HIF1α and VEGF expression (EHMES-10 cells [12]): inhibited
cyclin D1 expression (EHMES-10 cells [12]): decrease
level of 89 kDa cleaved PARP (EHMES-10 cells [12]): increased
levels of phospho-Bad and procaspase 3 (EHMES-10 cells [12]): decreased
phosphorylation of Akt, p70S6K, S6 and GSK3β (EHMES-10 cells [12]): suppressed
Pleural effusion Incidence (EHMES-10 cells [13]; 25 mg/kg i.p. twice/week): 1/5
Thoracic tumor Incidence (EHMES-10 cells [13]; 25 mg/kg i.p. twice/week): 3/5
Pleural effusion Volume (EHMES-10 cells [13]; 25 mg/kg i.p. twice/week): 0 (0–10)^a μl
Thoracic tumor Weight (EHMES-10 cells [13]; 25 mg/kg i.p. twice/week): 69.1 (0–481.6)^a mg
survival time compared to control group (EHMES-10 cells [13]; 50 mg/kg i.p. twice a week): significantly prolonged
Pleural effusion Incidence (EHMES-10 cells [13]; 50 mg/kg i.p. twice/week): 0/5
Thoracic tumor Incidence (EHMES-10 cells [13]; 50 mg/kg i.p. twice/week): 2/5
Pleural effusion Volume (EHMES-10 cells [13]; 50 mg/kg i.p. twice/week): 0 (−)^a μl
Thoracic tumor Weight (EHMES-10 cells [13]; 50 mg/kg i.p. twice/week): 0 (0–41)^a mg

N#CC(=C(/N)Sc1ccccc1N)/C(C#N)=C(/N)Sc1ccccc1N [U0126]
ALT ([2]; 30 mg/kg i.p. twice/week): 30 (20–60) IU/l
AST ([2]; 30 mg/kg i.p. twice/week): 48 (44–64) IU/l
BUN ([2]; 30 mg/kg i.p. twice/week): 22.2 (15.4–24.0) mg/dl
Cre ([2]; 30 mg/kg i.p. twice/week): 0.10 (0.08–0.15) mg/dl
TP (serum total protein) ([2]; 30 mg/kg i.p. twice/week): 4.3 (4.0–5.0) g/dl
Weight (body weight) ([2]; 30 mg/kg i.p. twice/week): 24.1 (23.5–27.2) g
ALT ([2]; 40 mg/kg i.p. twice/week): 45 (31–80) IU/l
AST ([2]; 40 mg/kg i.p. twice/week): 75 (53–111) IU/l
BUN ([2]; 40 mg/kg i.p. twice/week): 19.1 (15.3–22.1) mg/dl
Cre ([2]; 40 mg/kg i.p. twice/week): 0.07 (0.05–0.12)^a mg/dl
TP (serum total protein) ([2]; 40 mg/kg i.p. twice/week): 5.0 (4.4–6.6) g/dl
Weight (body weight) ([2]; 40 mg/kg i.p. twice/week): 24.9 (23.3–25.9) g
IC50 (MSTO211H cells [3]; WST-1 assay): 39 µM
expression of p27kip1 and 89 kDa cleaved PARP (western blot of tumors) (EHMES-10 cells [4]): increased
ERK1/2 phosphorylation (western blot of tumors) (EHMES-10 cells [4]; [15]): inhibited
phospho-ERK1/2-positive tumor cells (immunohistochemistry) (EHMES-10 cells [4]; [15]): reduced
apoptosis by DNA fragmentation analysis (EHMES-10 cells [5]): induced apoptosis
apoptosis by DNA fragmentation analysis (MSTO211H cells [6]): induced apoptosis
percentage of cells in sub-G1 phase compared to control (MSTO211H cells [7]): significantly increased
G1-phase population compared to control (MSTO211H cells [7]): significantly increased
percentage of cells in sub-G1 phase compared to control (EHMES-10 cells [9]): significantly increased
G1-phase population compared to control (EHMES-10 cells [9]): significantly increased
cyclin D1 expression (MSTO211H cells [10]): decrease
level of 89 kDa cleaved PARP (MSTO211H cells [10]): increased
levels of phospho-Bad and procaspase 3 (MSTO211H cells [10]): decreased
IC50 (EHMES-10 cells [11]; WST-1 assay): 66.8 µM
HIF1α and VEGF expression (EHMES-10 cells [12]): decreased
cyclin D1 expression (EHMES-10 cells [12]): decrease
level of 89 kDa cleaved PARP (EHMES-10 cells [12]): increased
levels of phospho-Bad and procaspase 3 (EHMES-10 cells [12]): decreased
phosphorylation of ERK1/2 and p90RSK (EHMES-10 cells [12]): blocked
survival time compared to control group (EHMES-10 cells [13]; 30 mg/kg i.p. twice a week): significantly prolonged
Pleural effusion Incidence (EHMES-10 cells [13]; 30 mg/kg i.p. twice/week): 1/5
Thoracic tumor Incidence (EHMES-10 cells [13]; 30 mg/kg i.p. twice/week): 4/5
Pleural effusion Volume (EHMES-10 cells [13]; 30 mg/kg i.p. twice/week): 0 (0–100)^a μl
Thoracic tumor Weight (EHMES-10 cells [13]; 30 mg/kg i.p. twice/week): 31.3 (0–59.2)^a mg
survival time compared to control group (EHMES-10 cells [13]; 40 mg/kg i.p. twice a week): significantly prolonged
Pleural effusion Incidence (EHMES-10 cells [13]; 40 mg/kg i.p. twice/week): 0/5
Thoracic tumor Incidence (EHMES-10 cells [13]; 40 mg/kg i.p. twice/week): 3/5
Pleural effusion Volume (EHMES-10 cells [13]; 40 mg/kg i.p. twice/week): 0 (−)^a μl
Thoracic tumor Weight (EHMES-10 cells [13]; 40 mg/kg i.p. twice/week): 14.6 (0–191.3)^a mg

— publication PMC3582904 (International Journal of Oncology, 2012)
